From PubChem BioAssay
Results filed as inconclusive are left out.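 Rule for the calls, unless noted: active = growth inhibition above 25% in both replicates, a cutoff set 3 SD above the mean; inconclusive = above 25% in only one replicate; inactive = the rest.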

Key:
[1] = S. cerevisiae growth inhibition in permissive medium (OD615), pilot counter-assay for S. cerevisiae lifespan shortening project, permissive growth control (AID 705); conditions: OD615, 24 h, at 10 µM, stronger effect = higher value
Outline: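 Timing: 24 h exposure, 30 °C / Material: Saccharomyces cerevisiae strain carrying genetically modified DeaD replicative-lifespan system / Signal: OD at 615 nm / Compound: 10 µM single dose, 0.25% DMSO / Medium: SC raffinose/galactose permissive medium / Evaluation: reduction in yeast growth (OD615)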

[2] = S. cerevisiae growth inhibition in restrictive medium, OD615, pilot screen, restrictive growth control, yeast lifespan reduction project (AID 706;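 active = growth inhibition above a set limit, 3 SD over mean compound inhibition, in both replicates, cut at about 43% in these data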;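 note: modified DeaD lifespan yeast strain shifted to restrictive glucose medium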); conditions: OD615, 48 h, at 10 µM, stronger effect = higher value
Outline: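 System: Engineered S. cerevisiae DeaD strain | Detection: OD615 | Buffer or medium: CSMM-D glucose medium | Doses: 10 µM compound, 0.25% DMSO | Timing: 4 h pre-growth plus 48 h compound exposure, 30 °C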

[3] = doxorubicin toxicity protection in MRP-1 cells – H69AR cells, CellTiter-Glo, duplicate, MRP-1 activator project, pilot screen (AID 807;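 active = viability increase at or above a cutoff of the median across tested compounds plus 3 SD, cut at about 8.5% in these data, passing the limit was not always enough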;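 note: compound pretreatment 18-22 h then 72 h combined with doxorubicin; 0% = doxorubicin alone and 100% = vehicle without doxorubicin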); conditions: H69AR viability with doxorubicin, CellTiter-Glo luminescence; at 10 µM; stronger effect = higher value
[4] = viability of HCT116 without oncogenic beta-catenin – human colon tumor cells, pilot screen (AID 823;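 active = cell viability at or below a set limit in both duplicate runs, the limit being the all-compound median minus 4 SD, cut at about 23% in these data, passing the limit was not always enough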;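 note: 0% = wells killed by 20 µM Hyamine and 100% = untreated DMSO cell wells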); conditions: HCT116 beta-catenin knockout viability, CellTiter-Glo, 60 h; at 10 µM; stronger effect = lower value
[5] = viability of PTEN-null HCT116 cells – cell-based, HCT116 clonal line, CellTiter-Glo, pilot screen (AID 824;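 active = viability at or below 27.92% in each of two runs, the all-compound median minus 4 SD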;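 note: 0% = 20 µM Hyamine control and 100% = vehicle cell control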); conditions: HCT116 PTEN-deleted viability, 60 h, at 10 µM, stronger effect = lower value
[6] = RAM pathway blockade in budding yeast – dse1pr::URA3 reporter, 5-FOA selection, pilot screen (AID 869;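 active = inhibition over a set limit, the all-compound mean plus 3 SD, in both replicate runs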;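 note: 0% = DMSO wells with no growth and 100% = 10 µM 1-NA-PP1 with full growth; RAM network block rescues cells from 5-FOA so hits raise OD615 growth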); conditions: S. cerevisiae dse1pr::URA3 5-FOA growth, OD615, 2 d; at 10 µM; stronger effect = higher value; strain carries analog-sensitive mutant Cbk1 kinase
[7] = RAM signaling pathway blockade in yeast – S. cerevisiae, Pdr1DBD-CYC8 efflux-inhibited sensitized strain, primary screen (AID 1298;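 active = RAM network inhibition above 8.4% in each of two replicates, 3 SD over the compound average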;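 note: 0% = DMSO untreated cells without growth and 100% = 10 µM 1-NA-PP1 full growth; higher means more yeast growth rescued from 5-FOA killing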); conditions: S. cerevisiae cbk1-as DSE1-URA3 strain, 5-FOA growth OD615, 2 d; at 50 µM; stronger effect = higher value

CC1CCCN(C(=O)c2ccc3c(c2)C(=O)N(CCC2=CCCCC2)C3=O)C1 (configuration not stated)
inactive: growth inhibition [1] -5.42% | growth inhibition [2] -30.7% | viability increase [3] -0.25% | viability [4] 87.5% | viability [5] 83.8% | inhibition [6] 0.28% | RAM network inhibition [7] 3.27%

CCOc1ccc(N(CC(=O)O)S(=O)(=O)c2ccc(OC)c(OC)c2)cc1
inactive: growth inhibition [1] -8.3% | growth inhibition [2] -13.4% | viability increase [3] -0.45% | viability [4] 95.5% | viability [5] 95.3% | inhibition [6] 1.32% | RAM network inhibition [7] 1.05%

COCCCNc1oc(-c2ccccc2F)nc1C#N
inactive: growth inhibition [1] -13.2% | growth inhibition [2] -15.9% | viability increase [3] 2.02% | viability [4] 105% | viability [5] 97.2% | inhibition [6] -0.74% | RAM network inhibition [7] 0.89%

Cc1ccc(C(=O)Nc2nc3ccccc3n2CCN2CCCC2)cc1
inactive: growth inhibition [1] -11.4% | growth inhibition [2] -2% | viability increase [3] -5.99% | viability [4] 37.4% | viability [5] 51.5% | inhibition [6] 0.665% | RAM network inhibition [7] 7.05%

COc1ccc(S(=O)(=O)N(C)c2c(C)n(C)n(-c3ccccc3)c2=O)cc1OC
inactive: growth inhibition [1] -5.13% | growth inhibition [2] 0.325% | viability increase [3] -1.65% | viability [4] 95.5% | viability [5] 102% | inhibition [6] 0.535% | RAM network inhibition [7] 3.38%

CNC(=O)CN1C(=O)CSc2ncccc21
inactive: growth inhibition [1] 10.1% | growth inhibition [2] 2.23% | viability increase [3] -0.85% | viability [4] 101% | viability [5] 92.2% | inhibition [6] 1.78% | RAM network inhibition [7] -1.94%

OCC1(C2=NOC(O)(C(F)(F)F)C2)CCCCC1 (configuration not stated)
inactive: growth inhibition [1] -7.57% | growth inhibition [2] -22.3% | viability increase [3] 1.19% | viability [4] 101% | viability [5] 101% | inhibition [6] 2.09% | RAM network inhibition [7] 3.18%

Cc1ccc2oc(=O)c3cnn(CC(=O)NCCCOC(C)C)c3c2c1
inactive: growth inhibition [1] -9.03% | growth inhibition [2] -7.34% | viability increase [3] -2.72% | viability [4] 106% | viability [5] 94.2% | inhibition [6] 1.87% | RAM network inhibition [7] 8.19%

C=CCn1c(SCC(=C)C)nc2c1c(=O)[nH]c(=O)n2C
inactive: growth inhibition [1] -14.8% | growth inhibition [2] -25.6% | viability increase [3] -0.41% | viability [4] 109% | viability [5] 97% | inhibition [6] -0.415% | RAM network inhibition [7] 1.55%

Cc1ccc2c(c1)C(c1ccccc1)N(C(=O)C(C)C)CC(=O)N2 (configuration not stated)
inactive: growth inhibition [1] -14.9% | growth inhibition [2] -15.6% | viability increase [3] -1.2% | viability [4] 102% | viability [5] 92.1% | inhibition [6] 1.64% | RAM network inhibition [7] 4.21%

CCCCN1C(=O)C2C(c3ccc(OC)cc3O)NC(CC(C)C)(C(=O)O)C2C1=O (configuration not stated)
inactive: growth inhibition [1] -7.45% | growth inhibition [2] -8.79% | viability increase [3] 0.44% | viability [4] 97.7% | viability [5] 92.7% | inhibition [6] 0.895% | RAM network inhibition [7] 0.99%

O=C(O)c1ccc(F)c(S(=O)(=O)Nc2ccccc2)c1
inactive: growth inhibition [1] -3.28% | growth inhibition [2] -2.19% | viability increase [3] 1.08% | viability [4] 96.2% | viability [5] 101% | inhibition [6] -0.93% | RAM network inhibition [7] -0.06%

CCCC(NS(=O)(=O)c1ccc(OC)cc1)C(=O)O (configuration not stated)
inactive: growth inhibition [1] -8.86% | growth inhibition [2] -7.75% | viability increase [3] -1.16% | viability [4] 90.1% | viability [5] 95.4% | inhibition [6] 1.29% | RAM network inhibition [7] 3.19%

O=C(NCCCN1CCc2ccccc2C1)C1CCN(c2nnc(-n3cccc3)s2)CC1
inactive: growth inhibition [1] 2.54% | growth inhibition [2] -1.29% | viability increase [3] -3.55% | viability [4] 82.2% | viability [5] 79.4% | inhibition [6] 2.08% | RAM network inhibition [7] 5.45%

c1cn(CCCNc2ncnc3nc[nH]c23)cn1
inactive: growth inhibition [1] -7.59% | growth inhibition [2] -16.1% | viability increase [3] -1.91% | viability [4] 111% | viability [5] 96.2% | inhibition [6] 0.895% | RAM network inhibition [7] 2.98%

O=C(C1CC(c2ccc(F)cc2)=NO1)N1CCN(Cc2ccccc2)CC1 (configuration not stated)
inactive: growth inhibition [1] -0.77% | growth inhibition [2] -2.39% | viability increase [3] -1.28% | viability [4] 96.2% | viability [5] 101% | inhibition [6] 1.8% | RAM network inhibition [7] 2.3%

Cc1ccc2oc(=O)c3cnn(CC(=O)N(CCCN4CCOCC4)Cc4ccco4)c3c2c1
inactive: growth inhibition [1] -16.5% | growth inhibition [2] -28.7% | viability increase [3] -3.59% | viability [4] 93.2% | viability [5] 87.9% | inhibition [6] 1.55% | RAM network inhibition [7] 3.73%

COc1ccc(-c2noc(-c3ccccc3F)n2)cc1
inactive: growth inhibition [1] -9.92% | growth inhibition [2] -12% | viability increase [3] -3.21% | viability [4] 86.6% | viability [5] 83.1% | inhibition [6] 0.965% | RAM network inhibition [7] 4.28%

COc1ccc(S(=O)(=O)NCCN2CCOCC2)c2ccccc12
inactive: growth inhibition [1] -1.53% | growth inhibition [2] -2.08% | viability increase [3] -1.32% | viability [4] 101% | viability [5] 95.1% | inhibition [6] -0.495% | RAM network inhibition [7] 1.53%

CCOC(=O)c1ccc(NC(=O)CSc2nc3c(c(=O)n2-c2ccccc2OC)SCC3)cc1
inactive: growth inhibition [1] -1.49% | growth inhibition [2] -14.6% | viability increase [3] -2.33% | viability [4] 85.7% | viability [5] 81.4% | inhibition [6] 1.34% | RAM network inhibition [7] 3.9%

O=C(Nc1ccccc1Cl)N1CCN(c2ccccn2)CC1
inactive: growth inhibition [1] -6.09% | growth inhibition [2] -5.88% | viability increase [3] -0.46% | viability [4] 103% | viability [5] 109% | inhibition [6] 1.91% | RAM network inhibition [7] 4.61%

CC(C)=C1C2C=CC1C(C(=O)Nc1cc(C)ccc1C)C2C(=O)O (configuration not stated)
inactive: growth inhibition [1] -14.6% | growth inhibition [2] -12.2% | viability increase [3] -4.28% | viability [4] 87.4% | viability [5] 85.8% | inhibition [6] 1.78% | RAM network inhibition [7] 6.92%

Cc1cccc(-n2c(Cc3cc(=O)[nH]c(=O)[nH]3)nnc2SCC(=O)N2CCCCC2)c1
inactive: growth inhibition [1] 4% | growth inhibition [2] 16.8% | viability increase [3] -0.52% | viability [4] 106% | viability [5] 87.8% | inhibition [6] 3.3% | RAM network inhibition [7] -0.11%

CC(C)n1c(CCCO)nc2ccccc21
inactive: growth inhibition [1] -11.3% | growth inhibition [2] -5.23% | viability increase [3] -1.64% | viability [4] 95.7% | viability [5] 88.1% | inhibition [6] 0.93% | RAM network inhibition [7] 0.19%

CCn1cc(C2=NC(C(C)C)CO2)c2ccccc21 (configuration not stated)
inactive: growth inhibition [1] -12% | growth inhibition [2] -6.49% | viability increase [3] -2.74% | viability [4] 99.2% | viability [5] 95.9% | inhibition [6] 1.54% | RAM network inhibition [7] 2.06%

Cc1ccc(S(=O)(=O)NCCCN2CCOCC2)c(C)c1
inactive: growth inhibition [1] -5.02% | growth inhibition [2] -7.8% | viability increase [3] -1.19% | viability [4] 96.8% | viability [5] 95.5% | inhibition [6] 2.29% | RAM network inhibition [7] 5.89%

O=C(Cn1ncc2c(=O)oc3ccccc3c21)N1CCC(N2CCCCC2)CC1
inactive: growth inhibition [1] 9.66% | growth inhibition [2] 1.36% | viability increase [3] -1.31% | viability [4] 99.5% | viability [5] 99.8% | inhibition [6] 1.65% | RAM network inhibition [7] 4.58%

CCC(C)(C(=O)NC1CCCCC1)N(C(=O)C1CCC(=O)N1)c1ccc(C)cc1 (configuration not stated)
inactive: growth inhibition [1] 2.44% | growth inhibition [2] -4.21% | viability increase [3] -1.97% | viability [4] 98.7% | viability [5] 92.1% | inhibition [6] 1.71% | RAM network inhibition [7] 1.9%

CCN(CC)CCOc1ccc(Br)cc1
inactive: growth inhibition [1] -12.9% | growth inhibition [2] -12.2% | viability increase [3] -0.72% | viability [4] 90.1% | viability [5] 103% | inhibition [6] 1.24% | RAM network inhibition [7] 1.1%

COc1ccccc1NC(=O)C1=C(C)NC(=O)NC1c1cccc(OC)c1OC (configuration not stated)
inactive: growth inhibition [1] -3.89% | growth inhibition [2] 2.57% | viability increase [3] -2.1% | viability [4] 104% | viability [5] 94.8% | inhibition [6] 0.545% | RAM network inhibition [7] 3.58%

COc1ccc(NS(=O)(=O)c2ccc(NS(=O)(=O)c3ccc(C)cc3)cc2)nn1
inactive: growth inhibition [1] -13.5% | growth inhibition [2] -7.58% | viability increase [3] 1.15% | viability [4] 92.9% | viability [5] 96.8% | inhibition [6] 2.95% | RAM network inhibition [7] 4.16%

CC(NS(C)(=O)=O)C(c1cccs1)N1CCN(Cc2ccccc2)CC1 (configuration not stated)
inactive: growth inhibition [1] -7.18% | growth inhibition [2] 11.4% | viability increase [3] -1.92% | viability [4] 85.5% | viability [5] 87.3% | inhibition [6] 1.25% | RAM network inhibition [7] 3.61%

CCN(CC)C(=O)c1cc2c(=O)n3ccccc3nc2s1
inactive: growth inhibition [1] -4.75% | growth inhibition [2] -3.33% | viability increase [3] -3.66% | viability [4] 93.7% | viability [5] 96.2% | inhibition [6] 1.94% | RAM network inhibition [7] 0.68%

O=C1CC(c2nc3ccccc3[nH]2)CN1Cc1ccccc1 (configuration not stated)
inactive: growth inhibition [1] -0.355% | growth inhibition [2] -0.09% | viability increase [3] -1.02% | viability [4] 101% | viability [5] 95% | inhibition [6] 1.07% | RAM network inhibition [7] 0.96%

O=C(CCSCCC(=O)NCc1ccco1)NCc1ccco1
inactive: growth inhibition [1] 3.59% | growth inhibition [2] 10.5% | viability increase [3] -1.12% | viability [4] 89% | viability [5] 96% | inhibition [6] 0.745% | RAM network inhibition [7] 6.5%

O=C(O)CCn1c(-c2ccccc2)cc2c1CCCC2=O
inactive: growth inhibition [1] 1.65% | growth inhibition [2] -0.555% | viability increase [3] -0.35% | viability [4] 95.7% | viability [5] 95% | inhibition [6] 4.84% | RAM network inhibition [7] 0.47%
